Results as given in ChEMBL document CHEMBL3608246, “Novel benzidine and diaminofluorene prolinamide derivatives as potent hepatitis C virus NS5A inhibitors” (Eur J Med Chem, 2015).

Tests used:
[1] = system: Hepatitis C virus; assay: Antiviral activity against HCV genotype 1b NK/R2AN infected in human Huh7.5.1 cells assessed as reduction in virus replication by luciferase reporter gene assay; assay type: functional, organism-based, Hepacivirus hominis, subtype 1b NK/R2AN, Huh-7
[2] = system: Hepatitis C virus; assay: Antiviral activity against HCV genotype 2a JFH5a infected in human Huh7.5.1 cells transfected with JFH5a-Rluc-ad34 assessed as reduction in virus proliferation by luciferase reporter gene assay; assay type: functional, cell-based, Hepacivirus hominis, Huh-7
[3] = Cytotoxicity against human Huh7.5.1 cells; assay type: cell-based, Huh-7
[4] = biological target: Cytochrome P450 3A4 (Homo sapiens, UniProt P08684); assay: Inhibition of human CYP3A4 by luminometry; assay type: ADME
Sequence of Cytochrome P450 3A4 (P08684 whole entry): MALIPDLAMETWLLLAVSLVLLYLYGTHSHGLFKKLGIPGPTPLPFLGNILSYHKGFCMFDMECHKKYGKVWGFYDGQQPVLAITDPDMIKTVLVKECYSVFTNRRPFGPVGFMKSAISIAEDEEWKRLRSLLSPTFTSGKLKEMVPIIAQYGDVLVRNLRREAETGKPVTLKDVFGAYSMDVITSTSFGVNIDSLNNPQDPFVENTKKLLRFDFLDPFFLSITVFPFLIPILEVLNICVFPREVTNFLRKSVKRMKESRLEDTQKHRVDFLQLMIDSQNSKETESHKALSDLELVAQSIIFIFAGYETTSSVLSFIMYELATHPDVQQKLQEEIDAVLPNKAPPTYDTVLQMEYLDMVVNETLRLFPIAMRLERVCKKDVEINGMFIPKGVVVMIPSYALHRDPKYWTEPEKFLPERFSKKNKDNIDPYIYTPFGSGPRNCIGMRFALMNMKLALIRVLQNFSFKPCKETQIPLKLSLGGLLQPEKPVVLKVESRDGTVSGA
Method in brief: (§1)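 Human CYP1A2, 2C9, 2C19, 2D6 and 3A4 inhibition by P450-Glo luminescent assay per kit protocol; compounds at 100, 50, 10, 5, 1, 0.1 and 0.01 µM; luminometer read-out.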

[5] = Oral bioavailability in Sprague-Dawley rat at 10 mg/kg by LC/MS/MS method; assay type: ADME, organism-based; conditions: in vivo
Method in brief: (§2)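 Sprague-Dawley rats, 2 male and 1 female per compound per route, parallel design. Vehicle 5% DMSO, 10% solutol, 85% HPBCD; IV 5 mg/kg bolus via tail vein, oral 10 mg/kg. Blood into K2-EDTA tubes at several time points, centrifuged, plasma analysed by LC/MS/MS; non-compartmental analysis.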

[6] = biological target: Cytochrome P450 2D6 (Homo sapiens, UniProt P10635); assay: Inhibition of human CYP2D6 by luminometry; assay type: ADME; method in brief: as §1
Sequence of Cytochrome P450 2D6 (P10635 whole entry): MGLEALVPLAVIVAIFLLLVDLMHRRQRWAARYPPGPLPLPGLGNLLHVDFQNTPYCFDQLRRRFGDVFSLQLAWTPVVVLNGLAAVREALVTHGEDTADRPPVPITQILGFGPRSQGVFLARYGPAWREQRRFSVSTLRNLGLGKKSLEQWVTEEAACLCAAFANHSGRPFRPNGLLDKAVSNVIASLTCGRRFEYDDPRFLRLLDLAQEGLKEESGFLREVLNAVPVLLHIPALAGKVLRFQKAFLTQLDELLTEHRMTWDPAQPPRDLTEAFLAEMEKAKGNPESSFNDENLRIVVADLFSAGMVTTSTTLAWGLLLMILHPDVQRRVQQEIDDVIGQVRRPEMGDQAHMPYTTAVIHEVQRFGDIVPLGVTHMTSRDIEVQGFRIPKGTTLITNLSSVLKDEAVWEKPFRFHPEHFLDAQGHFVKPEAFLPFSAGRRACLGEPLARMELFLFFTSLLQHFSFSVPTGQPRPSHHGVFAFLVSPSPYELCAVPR

[7] = Half life in Sprague-Dawley rat at 10 mg/kg, po by LC/MS/MS method; assay type: ADME, organism-based; conditions: in vivo; method in brief: as §2
[8] = Stability in human liver microsomes assessed as compound remaining at 1 uM after 0.5 hrs by LC-MS/MS method; assay type: ADME; conditions: read-out: Stability
Method in brief: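 Pooled human liver microsomal fraction with β-NADPH, compound at 1 µM, incubated over 30 min; remaining compound in supernatant quantified by LC-MS/MS.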

[9] = biological target: Cytochrome P450 2C9 (Homo sapiens, UniProt P11712); assay: Inhibition of human CYP2C9 by luminometry; assay type: ADME; method in brief: as §1
Sequence of Cytochrome P450 2C9 (P11712 whole entry): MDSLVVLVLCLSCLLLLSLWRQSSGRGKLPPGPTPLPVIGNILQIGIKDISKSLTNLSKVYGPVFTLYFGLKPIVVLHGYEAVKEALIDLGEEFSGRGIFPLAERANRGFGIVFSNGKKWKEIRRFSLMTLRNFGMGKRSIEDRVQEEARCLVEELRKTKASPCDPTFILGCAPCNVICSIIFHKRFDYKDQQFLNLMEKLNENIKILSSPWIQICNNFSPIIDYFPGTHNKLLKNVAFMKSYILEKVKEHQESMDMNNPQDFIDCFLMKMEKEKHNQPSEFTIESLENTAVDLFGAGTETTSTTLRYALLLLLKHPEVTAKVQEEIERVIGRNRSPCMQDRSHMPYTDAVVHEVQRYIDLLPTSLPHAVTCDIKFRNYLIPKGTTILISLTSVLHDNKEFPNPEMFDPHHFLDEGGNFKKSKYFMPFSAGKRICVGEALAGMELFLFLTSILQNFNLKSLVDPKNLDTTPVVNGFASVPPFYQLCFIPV

[10] = Half life in Sprague-Dawley rat at 5 mg/kg, iv by LC/MS/MS method; assay type: ADME, organism-based; conditions: in vivo; method in brief: as §2
[11] = biological target: T1, Cytochrome P450 1A2 (Homo sapiens, UniProt P05177); assay: Inhibition of human CYP1A2 by luminometry; assay type: ADME; method in brief: as §1
T1 sequence (P05177 whole entry): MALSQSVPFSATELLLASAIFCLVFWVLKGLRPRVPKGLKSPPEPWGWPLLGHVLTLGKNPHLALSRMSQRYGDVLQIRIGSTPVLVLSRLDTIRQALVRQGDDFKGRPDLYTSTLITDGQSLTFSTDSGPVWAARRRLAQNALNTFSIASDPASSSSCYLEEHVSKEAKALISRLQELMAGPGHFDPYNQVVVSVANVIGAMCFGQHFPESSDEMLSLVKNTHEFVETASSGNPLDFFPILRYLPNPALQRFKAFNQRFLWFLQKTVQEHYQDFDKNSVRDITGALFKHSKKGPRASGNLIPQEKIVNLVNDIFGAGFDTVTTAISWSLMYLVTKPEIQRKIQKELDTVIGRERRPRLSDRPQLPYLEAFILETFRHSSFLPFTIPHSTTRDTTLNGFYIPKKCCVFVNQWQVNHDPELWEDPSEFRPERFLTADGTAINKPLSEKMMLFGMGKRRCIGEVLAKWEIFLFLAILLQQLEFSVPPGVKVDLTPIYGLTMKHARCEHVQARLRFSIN

[12] = biological target: hERG (KCNH2) (Homo sapiens, UniProt Q12809); assay: Inhibition of human ERG at 10 uM by fluorescence polarization assay based ligand binding assay
Sequence of hERG (KCNH2) (Q12809 whole entry): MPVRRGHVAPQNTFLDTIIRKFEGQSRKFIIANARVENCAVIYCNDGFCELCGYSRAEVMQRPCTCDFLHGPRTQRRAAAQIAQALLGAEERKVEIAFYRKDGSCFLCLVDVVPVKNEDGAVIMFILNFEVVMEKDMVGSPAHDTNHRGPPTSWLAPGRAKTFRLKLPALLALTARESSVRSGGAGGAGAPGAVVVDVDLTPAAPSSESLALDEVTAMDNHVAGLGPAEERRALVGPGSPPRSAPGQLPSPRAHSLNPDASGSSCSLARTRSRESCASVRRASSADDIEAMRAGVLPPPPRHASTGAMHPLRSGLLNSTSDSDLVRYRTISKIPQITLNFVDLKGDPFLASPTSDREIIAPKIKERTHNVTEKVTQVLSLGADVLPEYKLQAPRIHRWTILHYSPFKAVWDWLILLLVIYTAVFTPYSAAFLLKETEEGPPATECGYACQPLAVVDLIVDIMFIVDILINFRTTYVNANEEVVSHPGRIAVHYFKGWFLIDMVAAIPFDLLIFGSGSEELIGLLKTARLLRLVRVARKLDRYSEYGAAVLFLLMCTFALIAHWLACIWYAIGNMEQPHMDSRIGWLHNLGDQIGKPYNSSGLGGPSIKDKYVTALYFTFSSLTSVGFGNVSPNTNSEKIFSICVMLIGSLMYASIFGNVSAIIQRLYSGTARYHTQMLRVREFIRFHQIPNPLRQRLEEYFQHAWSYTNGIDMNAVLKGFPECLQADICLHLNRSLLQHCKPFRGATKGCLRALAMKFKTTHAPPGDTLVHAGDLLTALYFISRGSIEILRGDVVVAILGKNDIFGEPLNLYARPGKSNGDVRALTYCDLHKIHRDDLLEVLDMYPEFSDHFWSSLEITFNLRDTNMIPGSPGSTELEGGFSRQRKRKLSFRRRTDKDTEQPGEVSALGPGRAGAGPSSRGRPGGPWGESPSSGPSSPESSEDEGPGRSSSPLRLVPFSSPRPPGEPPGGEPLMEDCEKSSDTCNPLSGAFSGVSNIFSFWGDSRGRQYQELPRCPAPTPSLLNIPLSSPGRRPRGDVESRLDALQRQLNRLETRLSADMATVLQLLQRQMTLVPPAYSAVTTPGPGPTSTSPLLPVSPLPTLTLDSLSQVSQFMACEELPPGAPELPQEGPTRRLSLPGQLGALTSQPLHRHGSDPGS

[13] = biological target: Cytochrome P450 2C19 (Homo sapiens, UniProt P33261); assay: Inhibition of human CYP2C19 by luminometry; assay type: ADME; method in brief: as §1
Sequence of Cytochrome P450 2C19 (P33261 whole entry): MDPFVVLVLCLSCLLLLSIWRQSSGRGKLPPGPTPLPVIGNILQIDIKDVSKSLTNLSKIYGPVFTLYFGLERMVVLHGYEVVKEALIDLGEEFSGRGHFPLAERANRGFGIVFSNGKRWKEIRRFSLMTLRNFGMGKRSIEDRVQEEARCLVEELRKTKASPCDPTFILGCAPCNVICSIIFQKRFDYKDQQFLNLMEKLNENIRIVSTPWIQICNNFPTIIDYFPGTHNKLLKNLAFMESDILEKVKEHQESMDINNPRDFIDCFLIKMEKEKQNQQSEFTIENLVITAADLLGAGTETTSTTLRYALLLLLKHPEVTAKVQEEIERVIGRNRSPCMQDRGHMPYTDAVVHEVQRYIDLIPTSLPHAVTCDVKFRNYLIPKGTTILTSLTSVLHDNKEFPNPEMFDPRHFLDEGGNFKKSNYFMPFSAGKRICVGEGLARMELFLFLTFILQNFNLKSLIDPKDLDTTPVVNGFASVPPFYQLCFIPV

[14] = Hepatitis C virus, subtype 1b NK/R2AN, Huh-7
[15] = Hepatitis C virus, genotype 2a JFH5a, Huh-7

Row | SMILES | EC50 [1, 14] [nM] | EC50 [2, 15] [nM] | CC50 [3] [nM] | also measured
1 | COC(=O)N[C@@H](C(=O)N1CSC[C@H]1C(=O)Nc1ccc(-c2ccc(NC(=O)[C@@H]3CSCN3C(=O)[C@H](NC(=O)OC)c3ccccc3)cc2)cc1)c1ccccc1 | 0.027 | 15.5 | > 25000 | 
2 | COC(=O)N[C@@H](C(=O)N1CCC[C@H]1C(=O)Nc1ccc2c(c1)Cc1cc(NC(=O)[C@@H]3CCCN3C(=O)[C@H](NC(=O)OC)c3ccccc3)ccc1-2)c1ccccc1 | 0.009 | 5.6 | > 25000 | 
3 | COC(=O)N[C@@H](C(=O)N1CCCC[C@@H]1C(=O)Nc1ccc(-c2ccc(NC(=O)[C@H]3CCCCN3C(=O)[C@H](NC(=O)OC)c3ccccc3)cc2)cc1)c1ccccc1 | 370 | 419 | > 25000 | 
4 | COC(=O)N[C@@H](C(=O)N1CC(=O)C[C@H]1C(=O)Nc1ccc(-c2ccc(NC(=O)[C@@H]3CC(=O)CN3C(=O)[C@H](NC(=O)OC)c3ccccc3)cc2)cc1)c1ccccc1 | 0.044 | 0.26 | > 25000 | 
5 | COC(=O)N[C@@H](C(=O)N1CCC[C@H]1C(=O)Nc1ccc(-c2ccc(NC(=O)[C@@H]3CCCN3C(=O)[C@H](NC(=O)OC)c3ccccc3)c(C)c2)cc1C)c1ccccc1 | 7.4 | 193 | > 25000 | 
6 | COC(=O)N[C@@H](C(=O)N1CCC[C@H]1C(=O)Nc1ccc2c(c1)C(C)(C)c1cc(NC(=O)[C@@H]3CCCN3C(=O)[C@H](NC(=O)OC)c3ccccc3)ccc1-2)c1ccccc1 | 0.004 | 0.02 | > 25000 | EC50 [4]: 1030 nM; bioavailability [5]: 13.8%; EC50 [6]: > 100000 nM; half-life [7]: 4.45 h; remaining at 0.5 h, 1 µM [8]: 95%; EC50 [9]: 269 nM; half-life [10]: 1.62 h; EC50 [11]: > 100000 nM; inhibition at 10 µM [12]: 25.7%; EC50 [13]: 2940 nM
7 | COC(=O)N[C@@H](C(=O)N1CCCC[C@H]1C(=O)Nc1ccc(-c2ccc(NC(=O)[C@@H]3CCCCN3C(=O)[C@H](NC(=O)OC)c3ccccc3)cc2)cc1)c1ccccc1 | 2.1 | 180 | > 25000 | 
8 | COC(=O)N[C@@H](C(=O)N1CCC[C@H]1C(=O)Nc1ccc(-c2ccc(NC(=O)[C@@H]3CCCN3C(=O)[C@H](NC(=O)OC)c3ccccc3)cc2)cc1)c1ccccc1 |  |  | > 25000 | 
9 | COC(=O)N[C@@H](C(=O)N1CCC[C@H]1C(=O)Nc1ccc(-c2ccc(NC(=O)[C@@H]3CCCN3C(=O)[C@H](NC(=O)OC)c3ccccc3)cc2Br)c(Br)c1)c1ccccc1 | 0.007 | 0.01 | > 25000 | 
10 | COC(=O)N[C@@H](C(=O)N1CCC[C@@H]1C(=O)Nc1ccc(-c2ccc(NC(=O)[C@H]3CCCN3C(=O)[C@H](NC(=O)OC)c3ccccc3)cc2)cc1)c1ccccc1 | 83 | 1770 | > 25000 | 
11 | COC(=O)N[C@@H](C(=O)N1CCC[C@H]1C(=O)Nc1ccc(-c2ccc(NC(=O)[C@@H]3CCCN3C(=O)[C@H](NC(=O)OC)c3ccccc3)cc2C(F)(F)F)c(C(F)(F)F)c1)c1ccccc1 (stereo in doubt; form 2) |  |  | > 25000 | EC50 ([1]; huh-7): 27.9 nM; EC50 ([2]; huh-7): 332 nM
